ChEMBL document CHEMBL2176944, “2-(3-Oxo-1,3-diphenylpropyl)malonic acids as potent allosteric ligands of the PIF pocket of phosphoinositide-dependent kinase-1: development and prodrug concept” (J Med Chem, 2012)
Values belong to the molecule of their own block, whether it stands above or below them. Calls of active or inactive are those of the source. The rule behind the calls is not given here.

Tests used:
[1] = target: T1, 3-phosphoinositide-dependent protein kinase 1 (Homo sapiens) (UniProt O15530); experiment: Activation of PDK1 using KTFCGTPEYLAPEVRR as substrate and [gamma32P]-ATP/Mg2+ by phosphor imaging analysis relative to control
T1 sequence (whole entry): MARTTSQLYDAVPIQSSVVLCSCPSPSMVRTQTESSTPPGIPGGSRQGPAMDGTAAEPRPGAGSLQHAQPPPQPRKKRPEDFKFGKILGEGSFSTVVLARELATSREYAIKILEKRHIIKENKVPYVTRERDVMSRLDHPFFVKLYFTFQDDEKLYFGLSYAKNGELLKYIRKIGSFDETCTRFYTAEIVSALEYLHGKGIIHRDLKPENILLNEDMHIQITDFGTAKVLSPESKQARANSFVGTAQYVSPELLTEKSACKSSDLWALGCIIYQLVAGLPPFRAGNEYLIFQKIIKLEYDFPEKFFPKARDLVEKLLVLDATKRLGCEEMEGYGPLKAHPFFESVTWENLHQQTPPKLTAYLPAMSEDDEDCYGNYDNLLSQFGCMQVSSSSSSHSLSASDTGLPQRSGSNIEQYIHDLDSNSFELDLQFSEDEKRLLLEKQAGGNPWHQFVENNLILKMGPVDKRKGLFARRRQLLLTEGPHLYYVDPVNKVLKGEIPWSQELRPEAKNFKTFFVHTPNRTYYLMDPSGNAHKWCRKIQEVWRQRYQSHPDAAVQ
How it was run: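 Radioactive kinase assay with 0.25 μM PDK1 and [γ32P]ATP. Phosphorylated peptide was captured on P81 phosphocellulose paper and detected by phosphorimaging. Activation is expressed relative to DMSO control (=100%). AC50 is the concentration giving half-maximal activation. Values are the mean of at least two independent experiments.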

[2] = target: T1, 3-phosphoinositide-dependent protein kinase 1 (Homo sapiens); experiment: Increase in thermal stability of PDK1 assessed as concentration required to increase 1.5 degC thermal stability by differential scanning fluorimetry
How it was run: (§1)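 PDK1 (1 μM) in 10 mM HEPES pH 7.5, 150 mM NaCl, 1 mM DTT and 1/1000 SYPRO Orange, with ligand at 1% final DMSO, was heated from 25–70 °C in 0.3 °C steps. Tm came from a Boltzmann fit, and ΔTm is relative to DMSO control, each point from duplicates. EC50 was fitted from ΔTm versus concentration, along with the concentration giving a 1.5 °C shift.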

[3] = target: T1, 3-phosphoinositide-dependent protein kinase 1 (Homo sapiens); experiment: Increase in thermal stability of PDK1 by differential scanning fluorimetry relative to control; how it was run: as §1
[4] = target: T2, 3-phosphoinositide-dependent protein kinase 1 (Homo sapiens, UniProt O15530); experiment: Increase in thermal stability of PDK1 by differential scanning fluorimetry; how it was run: as §1
T2 sequence (O15530 whole entry): T1 sequence (whole entry)

[5] = Activation of MSK at 50 uM relative to control
[6] = Activation of MSK at 2 uM relative to control
[7] = Activation of RSK at 2 uM relative to control
[8] = Activation of RSK at 50 uM relative to control
[9] = target: Serine/threonine-protein kinase N2 (Homo sapiens) (UniProt Q16513); experiment: Activation of PRK2 at 50 uM relative to control
[10] = Activation of PKA at 50 uM relative to control
[11] = target: Serine/threonine-protein kinase N2 (Homo sapiens) (UniProt Q16513); experiment: Activation of PRK2 at 2 uM relative to control
[12] = Activation of PKA at 2 uM relative to control
[13] = target: RAC-alpha serine/threonine-protein kinase (Homo sapiens) (UniProt P31749); experiment: Activation of PKBalpha at 50 uM relative to control
[14] = target: RAC-alpha serine/threonine-protein kinase (Homo sapiens) (UniProt P31749); experiment: Activation of PKBalpha at 2 uM relative to control
[15] = target: T3, Serine/threonine-protein kinase Sgk1 (Homo sapiens) (UniProt O00141); experiment: Activation of SGK at 2 uM relative to control
T3 sequence (whole entry): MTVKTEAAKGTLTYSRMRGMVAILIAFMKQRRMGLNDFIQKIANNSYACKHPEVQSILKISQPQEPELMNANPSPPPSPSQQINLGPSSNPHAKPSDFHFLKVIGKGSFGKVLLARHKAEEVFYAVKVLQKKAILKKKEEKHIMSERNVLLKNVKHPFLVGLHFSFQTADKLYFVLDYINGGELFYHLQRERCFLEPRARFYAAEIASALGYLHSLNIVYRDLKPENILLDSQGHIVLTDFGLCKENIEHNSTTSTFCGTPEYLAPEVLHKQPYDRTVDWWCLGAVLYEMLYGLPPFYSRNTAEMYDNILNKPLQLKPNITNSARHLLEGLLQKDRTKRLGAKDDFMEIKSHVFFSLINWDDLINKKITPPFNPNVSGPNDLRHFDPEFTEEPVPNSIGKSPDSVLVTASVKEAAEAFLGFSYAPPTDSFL

[16] = target: T3, Serine/threonine-protein kinase Sgk1 (Homo sapiens); experiment: Activation of SGK at 50 uM relative to control
[17] = target: T4, Protein kinase C zeta type (Homo sapiens) (UniProt Q05513); experiment: Activation of PKCzeta at 50 uM relative to control
T4 sequence (whole entry): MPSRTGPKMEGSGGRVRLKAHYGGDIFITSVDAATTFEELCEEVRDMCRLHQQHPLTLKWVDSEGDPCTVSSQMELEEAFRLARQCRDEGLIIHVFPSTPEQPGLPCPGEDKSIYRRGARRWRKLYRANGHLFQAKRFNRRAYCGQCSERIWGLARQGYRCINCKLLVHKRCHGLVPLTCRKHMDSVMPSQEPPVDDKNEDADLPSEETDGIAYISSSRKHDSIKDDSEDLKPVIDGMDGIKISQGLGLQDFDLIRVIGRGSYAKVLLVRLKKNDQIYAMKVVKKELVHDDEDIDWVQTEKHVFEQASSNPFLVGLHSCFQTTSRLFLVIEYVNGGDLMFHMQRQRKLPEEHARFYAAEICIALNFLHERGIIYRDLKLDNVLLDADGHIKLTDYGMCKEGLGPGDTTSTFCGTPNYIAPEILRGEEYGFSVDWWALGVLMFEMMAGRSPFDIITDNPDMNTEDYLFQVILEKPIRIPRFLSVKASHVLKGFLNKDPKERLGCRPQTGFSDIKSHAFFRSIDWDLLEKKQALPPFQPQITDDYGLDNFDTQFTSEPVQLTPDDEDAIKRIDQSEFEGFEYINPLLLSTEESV

[18] = target: T4, Protein kinase C zeta type (Homo sapiens); experiment: Activation of PKCzeta at 2 uM relative to control
[19] = target: Ribosomal protein S6 kinase beta-1 (Homo sapiens) (UniProt P23443); experiment: Activation of S6K1 at 2 uM relative to control
[20] = target: Ribosomal protein S6 kinase beta-1 (Homo sapiens) (UniProt P23443); experiment: Activation of S6K1 at 50 uM relative to control
[21] = target: T2, 3-phosphoinositide-dependent protein kinase 1; experiment: Binding affinity to PDK1
[22] = system: L6; experiment: Cellular uptake in rat L6 cells at 20 uM up to 100 mins by mass spectroscopy analysis; assay type: ADME, cell-based; conditions: l6, 100 min

Chain of Serine/threonine-protein kinase N2 (Homo sapiens) (Q16513 whole entry, looked up): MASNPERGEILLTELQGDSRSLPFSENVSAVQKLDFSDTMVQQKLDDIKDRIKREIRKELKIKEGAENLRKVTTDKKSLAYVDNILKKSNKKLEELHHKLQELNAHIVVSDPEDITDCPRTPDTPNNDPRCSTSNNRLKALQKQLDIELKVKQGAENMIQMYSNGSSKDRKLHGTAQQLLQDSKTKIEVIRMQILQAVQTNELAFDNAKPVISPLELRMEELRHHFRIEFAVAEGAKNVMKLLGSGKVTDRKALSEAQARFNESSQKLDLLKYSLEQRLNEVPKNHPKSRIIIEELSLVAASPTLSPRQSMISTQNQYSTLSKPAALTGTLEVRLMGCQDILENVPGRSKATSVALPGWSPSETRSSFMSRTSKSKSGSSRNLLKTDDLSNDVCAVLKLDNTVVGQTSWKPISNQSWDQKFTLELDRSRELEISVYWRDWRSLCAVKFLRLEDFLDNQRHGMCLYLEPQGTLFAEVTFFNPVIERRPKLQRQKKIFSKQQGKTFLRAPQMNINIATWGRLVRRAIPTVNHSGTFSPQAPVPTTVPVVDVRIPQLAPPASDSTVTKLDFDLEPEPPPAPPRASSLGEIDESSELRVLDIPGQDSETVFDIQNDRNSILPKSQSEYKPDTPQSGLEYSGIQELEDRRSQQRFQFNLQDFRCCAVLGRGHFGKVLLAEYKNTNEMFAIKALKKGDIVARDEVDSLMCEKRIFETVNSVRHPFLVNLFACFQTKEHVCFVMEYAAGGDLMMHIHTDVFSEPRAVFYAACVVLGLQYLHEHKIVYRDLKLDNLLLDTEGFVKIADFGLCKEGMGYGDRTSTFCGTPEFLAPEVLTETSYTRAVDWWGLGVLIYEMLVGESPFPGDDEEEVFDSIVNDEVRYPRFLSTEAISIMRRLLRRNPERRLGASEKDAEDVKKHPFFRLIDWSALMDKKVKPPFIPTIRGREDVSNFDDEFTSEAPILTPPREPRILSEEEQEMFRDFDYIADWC
Chain of RAC-alpha serine/threonine-protein kinase (Homo sapiens) (P31749 whole entry): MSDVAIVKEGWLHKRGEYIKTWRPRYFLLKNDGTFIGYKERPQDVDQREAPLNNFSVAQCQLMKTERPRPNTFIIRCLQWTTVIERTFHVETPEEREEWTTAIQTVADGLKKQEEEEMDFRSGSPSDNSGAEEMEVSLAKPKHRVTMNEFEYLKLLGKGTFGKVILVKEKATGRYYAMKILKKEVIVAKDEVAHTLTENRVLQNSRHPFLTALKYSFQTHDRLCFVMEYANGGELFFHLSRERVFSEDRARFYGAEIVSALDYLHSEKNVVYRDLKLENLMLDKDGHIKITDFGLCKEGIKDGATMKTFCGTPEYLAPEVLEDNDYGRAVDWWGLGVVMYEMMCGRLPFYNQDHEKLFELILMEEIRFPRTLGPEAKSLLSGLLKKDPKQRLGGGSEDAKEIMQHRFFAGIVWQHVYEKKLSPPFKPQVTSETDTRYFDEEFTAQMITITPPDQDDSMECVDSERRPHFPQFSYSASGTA
Chain of Ribosomal protein S6 kinase beta-1 (Homo sapiens) (P23443 whole entry, looked up): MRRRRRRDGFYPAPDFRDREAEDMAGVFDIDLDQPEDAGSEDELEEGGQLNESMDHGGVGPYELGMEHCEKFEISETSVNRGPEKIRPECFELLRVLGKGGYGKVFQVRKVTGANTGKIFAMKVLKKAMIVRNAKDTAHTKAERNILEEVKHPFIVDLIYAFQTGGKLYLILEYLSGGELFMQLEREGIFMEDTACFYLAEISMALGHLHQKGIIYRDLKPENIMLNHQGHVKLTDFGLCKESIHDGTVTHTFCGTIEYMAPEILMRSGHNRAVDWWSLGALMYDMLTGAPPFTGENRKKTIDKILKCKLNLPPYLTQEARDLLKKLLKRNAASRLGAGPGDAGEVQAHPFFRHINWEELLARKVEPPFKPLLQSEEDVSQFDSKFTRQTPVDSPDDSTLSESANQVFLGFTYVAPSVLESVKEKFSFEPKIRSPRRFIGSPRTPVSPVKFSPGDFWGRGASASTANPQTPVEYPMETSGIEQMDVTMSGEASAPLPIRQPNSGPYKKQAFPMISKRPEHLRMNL

max activation [1]: inactive
Molecule: O=C(O)CC(CC(=O)c1ccc(Cl)cc1)c1ccc(Cl)cc1 (racemic)

max activation [1]: 2.5
Molecule: O=C(O)CC(CC(=O)c1cccc(Cl)c1)c1ccccc1 (racemic)

max activation [1]: 2
Molecule: O=C(O)CC(CC(=O)c1ccc(Br)cc1)c1ccccc1 (racemic)

max activation [1]: 2
Molecule: O=C(CC(c1ccc(Cl)cc1)C(C(=O)O)C(=O)O)c1ccc(Cl)cc1 (racemic)

max activation [1]: 4
Molecule: O=C(O)CC(CC(=O)c1ccc(I)cc1)c1ccccc1 (racemic)

Activity [2]: 30.9 µM
ΔTm [3]: 5.2 °C
EC50 [4]: 60 µM
max activation [1]: 4
Molecule: O=C(CC(c1ccccc1)C(C(=O)O)C(=O)O)c1ccc(I)cc1 (racemic)

max activation [1]: 2
Molecule: CCc1ccc(C(=O)CC(CC(=O)O)c2ccccc2)cc1 (racemic)

Activity [5]: inactive
Activity [6]: inactive
Activity [7]: inactive
Activity [8]: 160%
Activity [9]: inactive
Activity [10]: inactive
Activity [11]: inactive
Activity [12]: inactive
Activity [13]: inactive
Activity [14]: inactive
Activity [15]: inactive
Activity [16]: inactive
Activity [17]: inactive
Activity [18]: inactive
Activity [19]: 84%
Activity [20]: 47%
max activation [1]: 4
Molecule: O=C(CC(c1ccccc1)C(C(=O)O)C(=O)O)c1ccc(Cl)cc1 (racemic)

max activation [1]: 2.5
Molecule: O=C(O)CC(CC(=O)c1ccc2ccccc2c1)c1ccccc1 (racemic)

max activation [1]: inactive
Molecule: O=C(CC(c1cc(-c2ccccc2)cs1)C(C(=O)O)C(=O)O)c1ccc(C(F)(F)F)cc1 (racemic)

max activation [1]: 3.8
Molecule: O=C(CC(c1ccc(Cl)cc1)C(C(=O)O)C(=O)O)c1ccc(I)cc1 (racemic)

max activation [1]: 2.5
Molecule: O=C(O)CC(CC(=O)c1ccc(I)cc1)c1ccc(Cl)cc1 (racemic)

max activation [1]: 3
Molecule: CCc1ccc(C(=O)CC(c2ccc(Cl)cc2)C(C(=O)O)C(=O)O)cc1 (racemic)

max activation [1]: inactive
Molecule: O=C(CC(c1ccc(Cl)cc1)C(C(=O)O)C(=O)O)c1ccc(O)cc1 (racemic)

max activation [1]: 3
Molecule: O=C(CC(c1ccccc1)C(C(=O)O)C(=O)O)c1c[nH]c2ccccc12 (racemic)

max activation [1]: 4
Molecule: O=C(CC(c1ccccc1)C(C(=O)O)C(=O)O)c1ccc2ccccc2c1 (racemic)

max activation [1]: 3
Molecule: O=C(O)CC(CC(=O)c1ccc(Cl)cc1)c1ccccc1 (racemic)

Activity [2]: 18.9 µM
ΔTm [3]: 2.4 °C
EC50 [4]: 13 µM
max activation [1]: 3.6
Molecule: O=C(CC(c1ccc2ccccc2c1)C(C(=O)O)C(=O)O)c1ccc(I)cc1 (racemic)

max activation [1]: 2.6
Molecule: O=C(CC(c1ccccc1)C(C(=O)O)C(=O)O)c1cccc(Cl)c1 (racemic)

max activation [1]: 5
Molecule: CCc1ccc(C(=O)CC(c2ccccc2)C(C(=O)O)C(=O)O)cc1 (racemic)

max activation [1]: 3
Molecule: O=C(CC(c1ccc(Cl)cc1)C(C(=O)O)C(=O)O)c1ccc(Br)cc1 (racemic)

Activity [2]: 3.1 µM
ΔTm [3]: 7.3 °C
EC50 [4]: 14.2 µM
max activation [1]: 3.4
Kd [21]: 0.043 µM
Molecule: H-REPRILSEEEQEMFRDFDYIADWC-OH

Drug uptake [22]: Not Active
Activity [5]: inactive
Activity [6]: inactive
Activity [7]: inactive
Activity [8]: 140%
Activity [9]: inactive
Activity [10]: 80%
Activity [11]: inactive
Activity [12]: inactive
Activity [13]: inactive
Activity [14]: inactive
Activity [15]: inactive
Activity [16]: inactive
Activity [17]: inactive
Activity [18]: inactive
Activity [19]: 82%
Activity [20]: 46%
Activity [2]: 67.6 µM
ΔTm [3]: 3.9 °C
EC50 [4]: 85.8 µM
max activation [1]: 5.5
Molecule: O=C(CC(c1ccccc1)C(C(=O)O)C(=O)O)c1ccc(C(F)(F)F)cc1 (racemic)

max activation [1]: 3.7
Molecule: O=C(CC(c1ccccc1)C(C(=O)O)C(=O)O)c1ccc2c(ccc3ccccc32)c1 (racemic)

max activation [1]: 3.6
Molecule: COc1ccc2cc(C(=O)CC(c3ccccc3)C(C(=O)O)C(=O)O)ccc2c1 (racemic)

max activation [1]: 4
Molecule: O=C(O)CC(CC(=O)c1ccc(C(F)(F)F)cc1)c1ccccc1 (racemic)

max activation [1]: 2
Molecule: O=C(C[C@@H](c1ccccc1)C(C(=O)O)C(=O)O)c1ccc(C(F)(F)F)cc1

max activation [1]: 3
Molecule: O=C(O)CC(CC(=O)c1ccc2cc(O)ccc2c1)c1ccccc1 (racemic)

max activation [1]: 2.8
Molecule: O=C(O)CC(CC(=O)c1ccc(Oc2ccccc2)cc1)c1ccccc1 (racemic)

max activation [1]: 5.5
Molecule: O=C(C[C@H](c1ccccc1)C(C(=O)O)C(=O)O)c1ccc(C(F)(F)F)cc1

max activation [1]: 3.4
Molecule: O=C(O)CC(CC(=O)c1ccc2ccccc2c1)c1ccc2ccccc2c1 (racemic)

max activation [1]: inactive
Molecule: O=C(O)CC(CC(=O)c1ccc(C(F)(F)F)cc1)c1ccc(Cl)cc1 (racemic)

Activity [2]: 18.2 µM
ΔTm [3]: 4.9 °C
EC50 [4]: 30.2 µM
max activation [1]: 3.6
Molecule: O=C(CC(c1ccccc1)C(C(=O)O)C(=O)O)c1ccc2c(c1)[nH]c1ccccc12 (racemic)

Activity [9]: inactive
Activity [10]: 74%
Activity [11]: inactive
Activity [12]: inactive
Activity [13]: inactive
Activity [14]: inactive
Activity [15]: inactive
Activity [16]: inactive
Activity [17]: inactive
Activity [18]: inactive
Activity [19]: inactive
Activity [20]: 84%
Molecule: O=C(O)/C=C(/CCc1ccc(Cl)cc1)c1ccccc1

max activation [1]: 3.5
Molecule: O=C(CC(c1ccc(Cl)cc1)C(C(=O)O)C(=O)O)c1ccc(C(F)(F)F)cc1 (racemic)

max activation [1]: 1.5
Molecule: O=C(O)CC(CC(=O)c1ccc2c(ccc3ccccc32)c1)c1ccccc1 (racemic)

max activation [1]: 7
Molecule: O=C(CC(c1ccccc1)C(C(=O)O)C(=O)O)c1ccc(Oc2ccccc2)cc1 (racemic)

max activation [1]: 3.7
Molecule: O=C(CC(c1ccccc1)C(C(=O)O)C(=O)O)c1ccc(Br)cc1 (racemic)

max activation [1]: 4.8
Molecule: O=C(CC(c1ccc2ccccc2c1)C(C(=O)O)C(=O)O)c1ccc2ccccc2c1 (racemic)
